We go through eight compounds from ChEMBL document CHEMBL1138199, “Identification of compounds with anti-West Nile Virus activity” (J Med Chem, 2006).

Data set [1] has as its system West Nile virus. Briefly: Inhibition of West Nile viral Rluc-Neo-Rep in BHK21 cell line. In kind it is functional, organism-based. As to conditions: BHK-21. Put shortly: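 BHK-21 cell line stably carrying Rluc-Neo-Rep replicon; inhibition read as suppression of Renilla luciferase signal. Initial screen at 30 µM, 1% DMSO final; EC50 (µM) then determined.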
Data set [2] relates to West Nile virus. The data set is described as follows: Activity against West Nile virus RlucRep RNA translation in BHK21 cells at 100 uM, 2 hr post transfection. The data set is classed as functional, BHK-21. Put shortly: (§1)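 BHK cells transfected with WN RlucRep RNA (transient replicon), incubated with compound at 33 or 100 µM; luciferase read at 2, 4 and 72 h post-transfection. 2 and 4 h signals report viral translation, 72 h reports RNA synthesis. Activity given as percent of luciferase signal versus mock-treated transfection; average of two to three experiments.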

The subject of data set [3] is West Nile virus. Briefly: Activity against West Nile virus RlucRep RNA translation in BHK21 cells at 33 uM, 4 h post transfection. In kind it is functional, BHK-21. In outline: as §1
Data set [4] concerns West Nile virus. The data set is described as follows: Activity against West Nile virus RlucRep RNA translation in BHK21 cells at 100 uM, 4 hr post transfection. The data set is classed as functional, BHK-21. Put shortly:
as §1

The subject of data set [5] is West Nile virus. The data set is described as follows: Activity against West Nile virus RlucRep RNA synthesis in BHK21 cells at 33 uM, 72 hr post transfection. The data set is classed as functional, BHK-21. Put shortly: as §1
In data set [6] the test system is West Nile virus. The data set is described as follows: Activity against West Nile virus RlucRep RNA synthesis in BHK21 cells at 100 uM, 72 h post transfection. The data set is classed as functional, BHK-21. In outline:
as §1

For data set [7], the system named is BHK-21. Briefly: Cytotoxicity against BHK21 cell line by MTT assay. In kind it is functional. As to conditions: Mesocricetus auratus. In outline: (§2)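 MTT cytotoxicity assay run in BHK-21 and Vero cells on compounds giving >50% Rluc inhibition in the primary screens; CC50 reported in µM.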
On the technique in general: Tetrazolium dyes change colour on reduction, which living cells bring about.

A short description of data set [8]: Therapeutic index (CC50/EC50) in BHK21 cells. The data set is classed as cell-based, BHK-21. As to conditions: hamster, read-out: Ratio CC50/EC50. In outline:
(§3)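 TI computed as CC50/EC50, using MTT CC50 and replicon EC50 in BHK-21 cells, or MTT CC50 and Rluc-FL-WNV EC50 in Vero cells.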

Data set [9] relates to West Nile virus. Briefly: Inhibition of Rluc-FL-WNV replicon in Vero cells. In kind it is functional, organism-based. In outline: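 Vero cells infected with full-length WNV carrying Renilla luciferase reporter (Rluc-FL-WNV), covering entry, replication and assembly; inhibition read as suppression of luciferase signal. Compounds first screened at 30 µM in 1% DMSO final, then EC50 (µM) determined.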
Background: Replicon systems follow genome replication, usually without infectious particles.

The subject of data set [10] is Vero. The data set is described as follows: Cytotoxicity against Vero cells by MTT assay. In kind it is functional. As to conditions: Chlorocebus sabaeus. In outline:
as §2

Data set [11] is described as follows: Therapeutic index (CC50/EC50) in Vero cells. The data set is classed as cell-based. As to conditions: monkey, read-out: Ratio CC50/EC50. In outline: as §3
In data set [12] the test system is BHK-21. Briefly: Inhibition of West Nile virus VLP replicon in BHK21 cell line. As to conditions: Mesocricetus auratus. In kind it is functional, cell-based. In outline:
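Naive BHK-21 cells infected with virus-like particles, made by expressing WNV structural proteins in cells carrying the Rluc-Neo-Rep replicon, which package replicon RNA. This captures entry and replication but not assembly. Inhibition is read as suppression of Renilla luciferase signal. Compounds were given in 1% DMSO final, and EC50 is in µM.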

Data set [13] concerns Vero. The data set is described as follows: Inhibition of West Nile viral Rluc-Neo-Rep in Vero cells. The data set is classed as functional, cell-based. Conditions: Chlorocebus sabaeus. In outline: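 Vero cells containing the Rluc-Neo-Rep replicon, used to check cell-line dependence; inhibition measured as suppression of Renilla luciferase signal, EC50 in µM.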
Data set [14] relates to West Nile virus. Briefly: Activity against West Nile virus RlucRep RNA translation in BHK21 cells at 33 uM, 2 hr post transfection. The data set is classed as functional, BHK-21. In outline:
as §1

Data set [15] relates to West Nile virus. Briefly: Inhibition of West Nile virus in vero cells at 11 uM; values are per cent of control.
For data set [16], the system named is West Nile virus. The data set is described as follows: Inhibition of West Nile virus in Vero cells at 33 uM; values are per cent of control.
Data set [17] concerns West Nile virus. Briefly: Inhibition of West Nile virus in Vero cells at 0.4 uM; values are per cent of control.
The subject of data set [18] is West Nile virus. Briefly: Inhibition of West Nile virus in Vero cells at 1.2 uM; values are per cent of control.
The subject of data set [19] is West Nile virus. The data set is described as follows: Inhibition of West Nile virus in Vero cells at 3.7 uM; values are per cent of control.
Data set [20] relates to West Nile virus. Briefly: Inhibition of West Nile virus in Vero cells at 100 uM; values are per cent of control.

As to `O=C(Cc1ccc(Cl)cc1)N1N=C(c2cccs2)CC1c1ccc([N+](=O)[O-])cc1` (centres undefined), the EC50 is 11 µM in data set [1], 25 µM in data set [9], 8 µM in data set [12] and 7 µM in data set [13]. Also, the Activity in data set [2] is 81%; in [3], 92%; in data set [4], 93%; in data set [5] it was 12%; in data set [6], 16%; in [14], 80%. Also, the CC50 in data set [7] and in data set [10] was more than 300 µM in each case. For the same compound, the selectivity ratio is more than 27 in [8] and more than 12 in data set [11]. Besides, the remaining activity at 11 µM in data set [15] was determined as 55%. In data set [16], this compound came in with a remaining activity at 33 µM of 23%. In data set [17], this compound returned a remaining activity at 0.4 µM of 100%. In data set [18], this compound registered a remaining activity at 1.2 µM of 92%. The compound also gave a remaining activity at 3.7 µM in data set [19] of 90%. In data set [20], this compound came in with a remaining activity at 100 µM of 23%.

Consider `NC(=O)c1ncn([C@@H]2O[C@H](CO)[C@@H](O)[C@H]2O)n1` [RIBAVIRIN], for which the EC50 in data set [1] came to 18 µM; in data set [9], 30 µM; in [12], 1.1 µM; in data set [13], 119 µM.

In the case of `O=C(c1ccccc1)N1N=C(c2cccs2)CC1c1ccc(Cl)cc1` (centres undefined), the EC50 in [1] stood at 17 µM; in data set [9], 23 µM; in [12] it was 15 µM; in [13] it was 15 µM. Further, the CC50 in [7] and in data set [10] was more than 300 µM each time. In addition, the selectivity ratio in data set [8] is more than 18; in [11] it was more than 13.

Regarding `CCN(CC)C(=O)c1ccc2nc3ccccc3c(NCCc3c[nH]c4ccccc34)c2c1`, the EC50 in [1] was 25 µM; in data set [9] it was 15 µM; in [12] it was 20 µM. The CC50 was 110 µM in data set [7] and 75 µM in [10]. For the same compound, the selectivity ratio in data set [8] worked out at 4.4; in data set [11], 5.

As for `COc1c(C)c2c(c(O)c1C/C=C(\C)CCC(=O)O)C(=O)OC2` [MYCOPHENOLIC ACID], the EC50 is 1.4 µM in [1], 0.04 µM in data set [9], 0.04 µM in data set [12] and 0.08 µM in data set [13].

Take `CN1CCN(C(=O)c2cccc3c(NCCc4c[nH]c5ccccc45)c4ccccc4nc23)CC1`: the figures for the EC50 in [1], in data set [9] and in [12] were 10.5 µM, 18 µM and 17 µM, respectively. In addition, the CC50 in data set [7] was 150 µM; in [10], 50 µM. The selectivity ratio was determined as 14 in data set [8] and 2.8 in data set [11].

In the case of `CN1CCN(C(=O)c2ccc3nc4ccccc4c(NCCc4c[nH]c5ccccc45)c3c2)CC1`, the figures for the EC50 in [1], in [9] and in [12] were 28 µM, 25 µM and 27 µM, respectively. The figures for the CC50 in [7] and in data set [10] were 170 µM and 65 µM, respectively. The selectivity ratio in data set [8] stood at 6.1; in [11] it was 2.6.

Regarding `CN1CCN(C(=O)c2cccc3c(NC4CCN(Cc5ccccc5)CC4)c4ccccc4nc23)CC1`, the EC50 was 15 µM in data set [1], 22 µM in data set [9] and 20 µM in data set [12]. For the same compound, the figures for the CC50 in data set [7] and in data set [10] were 300 µM and 80 µM, respectively. The values for the selectivity ratio in data set [8] and in [11] were 20 and 3.6, respectively.

The term EC50 denotes the midpoint of the concentration-response curve. Higher therefore signals weaker potency. A word on the CC50: it is the concentration giving 50% cytotoxicity. Lower therefore signals harm at low concentration. One may read the remaining activity as the activity still measured, relative to the control. Low readings indicate little activity left, high ones much activity left.
